Experimental data published in ChEMBL document CHEMBL1152714, “Design, synthesis and biological evaluation of a novel class of anticancer agents: anthracenylisoxazole lexitropsin conjugates” (Bioorg Med Chem, 2009).
One block for each compound: values may come before it. Active and inactive are the calls of the source. The rule behind the calls is not given here.

Columns and labels:
[1] = Antitumor activity against human NCI60 cells after 48 hrs by SRB assay; type: functional; details: NCI60, 48 h
Outline: (§1)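 Cells were exposed to the drug continuously for 48 h. Cell viability or growth was estimated with the sulforhodamine B protein assay.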

[2] = target: DNA polymerase I, thermostable (Thermus aquaticus) (UniProt P19821); assay: Inhibition of Taq polymerase
[3] = organism: Homo sapiens; assay: Stabilization of human telomeric G-quadruplex DNA assessed as inhibition of duplex formation at 5 uM by ESI-MS study
Outline: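 Time-course ESI-MS was run on a mixture of 5 μM G-quadruplex DNA, 5 μM complementary C-DNA and 5 μM ligand. Ion intensities of single-stranded and duplex DNA were followed as the strands re-hybridized. TMPyP4 was the positive control and no ligand the negative control.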

[4] = system: HOP-92; assay: Antitumor activity against human HOP92 cells overexpressing c-myc after 48 hrs by SRB assay; type: functional; details: HOP-92, 48 h; outline: as §1
[5] = target: Telomerase reverse transcriptase (Homo sapiens) (UniProt O14746); assay: Inhibition of telomerase assessed as telomere elongation by TRAP assay
Outline: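 Telomere elongation was assessed by a TRAP assay with gel electrophoresis read-out.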

[6] = system: HOP-62; assay: Antitumor activity against human HOP62 cells overexpressing c-myc after 48 hrs by SRB assay; type: functional; details: HOP-62, 48 h; outline: as §1
[7] = system: NCI-H226; assay: Antitumor activity against human NCI-H226 cells overexpressing c-myc after 48 hrs by SRB assay; type: functional; details: NCI-H226, 48 h; outline: as §1
[8] = system: SF-539; assay: Antitumor activity against human SF539 cells overexpressing c-myc after 48 hrs by SRB assay; type: functional; details: SF-539, 48 h; outline: as §1
[9] = system: Mus musculus; assay: Acute toxicity in ip dosed mouse; type: organism-based; details: in vivo
Outline: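 Mice given three dose regimens (100, 200 and 400 mg/kg), with animals followed to day 14 and body weight recorded at day 14 for signs of acute toxicity.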

[10] = system: DNA; assay: Binding affinity to calf thymus DNA at 10 uM by microarray fluorescence experiment; type: nucleic-acid assay; details: Bos taurus
Outline: (§2)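 DNA was prepared in TE buffer with 10 mM KCl at pH 7.0, to a final concentration of 400 […]. The oligonucleotide was hybridized with Cy3-AP3-dCTP. The ligand was 10 μM in aqueous 25% DMSO. Mixtures were incubated at 37°C for 5 min, then printed on slides. Excitation was at 310, 380, 410 and 485 nm, emission at 530 nm. Slides were read on a microarray scanner at 10 μm resolution.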

[11] = Binding affinity to Hurley-oligonucleotide at 10 uM by microarray fluorescence experiment; outline: as §2
[12] = organism: Homo sapiens; assay: Binding affinity to human DNA at a drug-DNA ratio of 1:1 by fluorescence experiment
Outline: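 Solution fluorescence was measured on histone-free human DNA mixed with the ligand at a 1:1 molar ratio. The shift in λmax was monitored.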

[13] = system: Mus musculus; assay: Toxicity in mouse assessed as weight gain at 100 mg/kg, ip after 14 days; type: organism-based; design: dose 100 mg/kg, route intraperitoneal; details: in vivo, 336 h
Outline: (§3)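 Acute toxicity was tested in mice at three dose regimens (100, 200 and 400 mg/kg). Body weight was assessed at day 14.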

[14] = system: Mus musculus; assay: Toxicity in mouse assessed as weight gain at 200 mg/kg, ip after 14 days; type: organism-based; design: dose 200 mg/kg, route intraperitoneal; details: in vivo, 336 h; outline: as §3
[15] = system: Mus musculus; assay: Toxicity in mouse assessed as weight gain at 400 mg/kg, ip after 14 days; type: organism-based; design: dose 400 mg/kg, route intraperitoneal; details: in vivo, 336 h; outline: as §3
[16] = system: SNB-75; assay: Antitumor activity against human SNB75 cells overexpressing c-myc after 48 hrs by SRB assay; type: functional; details: SNB-75, 48 h; outline: as §1
[17] = system: EKVX; assay: Antitumor activity against human EKVX cells overexpressing c-myc after 48 hrs by SRB assay; type: functional; outline: as §1
[18] = system: HCC 2998; assay: Antitumor activity against human HCC2998 cells overexpressing c-myc after 48 hrs by SRB assay; type: functional; details: HCC 2998, 48 h; outline: as §1
[19] = system: SF-295; assay: Antitumor activity against human SF295 cells overexpressing c-myc after 48 hrs by SRB assay; type: functional; details: SF-295, 48 h; outline: as §1

Chain of Telomerase reverse transcriptase (Homo sapiens) (O14746 whole entry): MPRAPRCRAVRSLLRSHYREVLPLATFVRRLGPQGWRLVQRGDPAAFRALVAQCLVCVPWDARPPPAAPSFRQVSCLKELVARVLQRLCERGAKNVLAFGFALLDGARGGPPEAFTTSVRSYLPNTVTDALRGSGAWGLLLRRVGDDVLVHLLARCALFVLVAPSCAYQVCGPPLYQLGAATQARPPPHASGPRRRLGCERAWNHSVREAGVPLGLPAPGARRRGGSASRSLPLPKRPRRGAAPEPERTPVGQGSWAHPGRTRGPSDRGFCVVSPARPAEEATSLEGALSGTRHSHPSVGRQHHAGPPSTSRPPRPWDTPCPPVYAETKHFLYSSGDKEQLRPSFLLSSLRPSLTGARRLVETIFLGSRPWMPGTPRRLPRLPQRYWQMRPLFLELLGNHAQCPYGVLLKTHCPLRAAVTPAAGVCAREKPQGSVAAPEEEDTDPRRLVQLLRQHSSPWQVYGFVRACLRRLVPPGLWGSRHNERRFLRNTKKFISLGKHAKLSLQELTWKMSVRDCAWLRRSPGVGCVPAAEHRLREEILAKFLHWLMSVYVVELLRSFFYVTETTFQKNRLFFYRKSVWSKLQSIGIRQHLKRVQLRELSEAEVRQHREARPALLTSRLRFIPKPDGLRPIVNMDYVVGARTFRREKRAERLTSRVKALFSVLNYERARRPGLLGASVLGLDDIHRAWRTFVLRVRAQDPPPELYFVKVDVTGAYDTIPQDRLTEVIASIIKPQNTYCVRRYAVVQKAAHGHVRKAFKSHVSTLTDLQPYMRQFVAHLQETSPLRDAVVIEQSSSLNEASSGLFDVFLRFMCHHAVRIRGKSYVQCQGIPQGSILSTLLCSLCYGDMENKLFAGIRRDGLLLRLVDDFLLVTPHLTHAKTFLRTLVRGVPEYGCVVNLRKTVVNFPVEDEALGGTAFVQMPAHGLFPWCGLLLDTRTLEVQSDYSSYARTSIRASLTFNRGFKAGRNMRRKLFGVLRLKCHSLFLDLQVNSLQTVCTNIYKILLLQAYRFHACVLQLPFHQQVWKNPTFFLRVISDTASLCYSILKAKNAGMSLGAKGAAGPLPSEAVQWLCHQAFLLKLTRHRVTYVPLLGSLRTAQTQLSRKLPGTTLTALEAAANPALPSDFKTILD
Chain of DNA polymerase I, thermostable (Thermus aquaticus) (P19821 whole entry): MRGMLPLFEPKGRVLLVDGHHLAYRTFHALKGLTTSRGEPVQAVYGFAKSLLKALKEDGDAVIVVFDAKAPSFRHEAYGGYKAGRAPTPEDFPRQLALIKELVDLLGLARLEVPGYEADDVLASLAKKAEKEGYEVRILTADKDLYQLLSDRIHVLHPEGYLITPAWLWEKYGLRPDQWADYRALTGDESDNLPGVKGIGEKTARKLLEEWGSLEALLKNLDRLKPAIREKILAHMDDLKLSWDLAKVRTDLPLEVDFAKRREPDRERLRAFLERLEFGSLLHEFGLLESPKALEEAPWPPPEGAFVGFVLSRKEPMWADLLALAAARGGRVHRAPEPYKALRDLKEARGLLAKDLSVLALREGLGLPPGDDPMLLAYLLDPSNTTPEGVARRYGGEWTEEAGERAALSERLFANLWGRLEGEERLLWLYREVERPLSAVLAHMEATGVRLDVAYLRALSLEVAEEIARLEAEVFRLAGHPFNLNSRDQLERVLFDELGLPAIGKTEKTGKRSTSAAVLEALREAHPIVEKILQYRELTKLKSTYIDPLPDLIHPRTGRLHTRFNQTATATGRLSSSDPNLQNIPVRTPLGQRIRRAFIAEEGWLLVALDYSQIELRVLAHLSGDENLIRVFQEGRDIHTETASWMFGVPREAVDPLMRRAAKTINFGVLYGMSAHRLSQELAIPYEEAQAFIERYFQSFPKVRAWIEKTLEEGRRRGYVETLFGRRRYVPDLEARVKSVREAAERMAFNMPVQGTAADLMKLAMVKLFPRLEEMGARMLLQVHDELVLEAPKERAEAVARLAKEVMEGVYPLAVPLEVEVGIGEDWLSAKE

SMILES: CN(C)CCCNC(=O)c1cc(NC(=O)c2cc(NC(=O)c3onc(-c4c5ccccc5cc5ccccc45)c3C(=O)Nc3cc(C(=O)Nc4cc(C(=O)NCCCN(C)C)n(C)c4)n(C)c3)cn2C)cn1C
GI50 ([1]; read-out: GI50): 20.4 µM | GI50 ([1]; read-out: pGI50 (converted)): 20.4 µM

Activity [2]: inactive | Activity [3]: Active | Activity [5]: Active
SMILES: Cc1onc(-c2c3ccccc3c(Cl)c3ccccc23)c1C(=O)Nc1cc(C(=O)NCCCN(C)C)n(C)c1
GI50 ([1]; read-out: GI50): 1.78 µM | GI50 ([1]; read-out: pGI50 (converted)): 1.91 µM | GI50 [4]: 0.0933 µM

SMILES: Cc1onc(-c2c3ccccc3cc3ccccc23)c1C(=O)Nc1cc(C(=O)NCCCN(C)C)n(C)c1
GI50 ([1]; read-out: GI50): 7.94 µM | GI50 ([1]; read-out: pGI50 (converted)): 7.94 µM | GI50 [6]: 0.407 µM

GI50 [7]: < 0.01 µM
SMILES: Cc1onc(-c2c3ccccc3cc3ccccc23)c1C(=O)NCCCN(C)C
GI50 ([1]; read-out: GI50): 32.4 µM | GI50 ([1]; read-out: pGI50 (converted)): 32.4 µM

Activity [3]: Active
SMILES: Cc1onc(-c2c3ccccc3c(-c3ccccc3)c3ccccc23)c1C(=O)Nc1cc(C(=O)NCCCN(C)C)n(C)c1
GI50 ([1]; read-out: GI50): 0.95 µM | GI50 ([1]; read-out: pGI50 (converted)): 1.95 µM | GI50 [6]: 0.0105 µM | GI50 [4]: 0.0631 µM | GI50 [8]: < 0.01 µM

SMILES: Cc1onc(-c2c3ccccc3cc3ccccc23)c1C(=O)Nc1cc(C(=O)Nc2cc(C(=O)NCCCN(C)C)n(C)c2)n(C)c1
GI50 ([1]; read-out: GI50): 10.5 µM | GI50 ([1]; read-out: pGI50 (converted)): 12.3 µM | Activity [9]: Non-toxic | Activity [10]: Active | Activity [11]: Active | Activity [12]: Active | Activity [13]: Toxic | Activity [14]: Toxic | Activity [15]: Toxic

SMILES: CCOC(=O)c1c(-c2c3ccccc3nc3ccccc23)noc1C
GI50 ([1]; read-out: GI50): 20.4 µM | GI50 ([1]; read-out: pGI50 (converted)): 20.4 µM

SMILES: Cc1onc(-c2c3ccccc3cc3ccccc23)c1C(=O)N(CCCN(C)C)CCCN(C)C
GI50 ([1]; read-out: GI50): 4.57 µM | GI50 ([1]; read-out: pGI50 (converted)): 4.9 µM

SMILES: Cc1onc(-c2c3ccccc3cc3ccccc23)c1C(=O)Nc1cc(C(=O)N(CCCN(C)C)CCCN(C)C)n(C)c1
GI50 ([1]; read-out: GI50): 3.89 µM | GI50 ([1]; read-out: pGI50 (converted)): 3.89 µM

SMILES: Cc1onc(-c2c3ccccc3cc3ccccc23)c1C(=O)Nc1cc(C(=O)Nc2cc(C(=O)N(CCCN(C)C)CCCN(C)C)n(C)c2)n(C)c1
GI50 ([1]; read-out: GI50): 15.5 µM | GI50 ([1]; read-out: pGI50 (converted)): 15.5 µM

SMILES: C[n+]1ccc(-c2c3nc(c(-c4cc[n+](C)cc4)c4ccc([nH]4)c(-c4cc[n+](C)cc4)c4ccc([nH]4)c(-c4cc[n+](C)cc4)c4nc2C=C4)C=C3)cc1
Activity [3]: Active

SMILES: Cc1onc(-c2c3ccccc3c(Br)c3ccccc23)c1C(=O)Nc1cc(C(=O)NCCCN(C)C)n(C)c1
GI50 ([1]; read-out: GI50): 8.71 µM | GI50 ([1]; read-out: pGI50 (converted)): 8.71 µM | GI50 [16]: 0.158 µM

GI50 [18]: 0.776 µM
SMILES: Cc1onc(-c2c3ccccc3nc3ccccc23)c1C(=O)Nc1cc(C(=O)Nc2cc(C(=O)NCCCN(C)C)n(C)c2)n(C)c1
GI50 ([1]; read-out: GI50): 20.9 µM | GI50 ([1]; read-out: pGI50 (converted)): 20.9 µM | GI50 [17]: 0.661 µM | GI50 [19]: 0.0302 µM
